Hit rate of the full screen: of about 2,500 compounds, about 460 (18%) were called active.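 Rule for the calls: active = mean activation above a cutoff of low control average plus 3 SD from the earlier screen (cut at about 12% in these data); inactive = the rest.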 A selection follows.
assay: compound fluorescence interference without thin filaments, confirmation, artefact control for cardiac RTF calcium sensitizer project, biochemical (AID 504382); settings: IANBD fluorescence interference counterscreen, buffer, EC20 Ca2+; at 7.2 µM; active compounds read high; scaled: EC20 calcium 0, EC100 calcium 100
In short: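 timing = compound incubation 15 min at 25 °C before fluorescence reading | technique = fluorescence at 480 nm excitation, 540 nm emission | evaluation = interference relative to controls | replication = triplicate wells per compound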

Row | SMILES | fluorescence artifact activation
1 | CCN(CC)C(=O)C(=O)c1c(-c2ccccc2)[nH]c2ccccc12 | 6.52% (inactive)
2 | CCCN1C(=O)/C(=C/c2ccc(N3CCCC3)c(C)c2)NC1=S | 0.06% (inactive)
3 | Cc1ccc(-c2nc(N)sc2CC(=O)OCC(=O)NCCC(C)C)cc1 | 2.4% (inactive)
4 | Cc1ccccc1N(CC(N)=O)S(C)(=O)=O | -0.02% (inactive)
5 | O=C(Nc1ccc(N2CCN(C(=O)c3ccco3)CC2)cc1)c1ccc(F)cc1 | 0.11% (inactive)
6 | Cc1cccc(NC2=Nc3ccccc3N3C2=Nc2c(c(C)nn2-c2ccccc2)C3c2ccc(O)c(O)c2)c1 (configuration not stated) | 96.4% (active)
7 | CCC12CN3CCN(CC(C3)/C1=N\NC(=O)Nc1ccccc1)C2 | -0.04% (inactive)
8 | COC(=O)c1c(NC(=O)c2ccnn2C)sc(C)c1C | 0.09% (inactive)
9 | COc1ccc2nc3ccccc3nc2c1NC(=O)c1ccc(Br)cc1 | 59.2% (active)
10 | Cc1ccc(N2CN(Cc3cccnc3)CNC2=S)cc1 | 0.4% (inactive)
11 | COC(=O)c1[nH]c2ccc(C)cc2c1NC(=O)C(C)N1CCN(C2CCCCC2)CC1 (configuration not stated) | 0.08% (inactive)
12 | COc1ccc(CCNC(=O)C2CC(c3c(Cl)cccc3Cl)=NO2)cc1 (configuration not stated) | -0.04% (inactive)
13 | CC(=O)N1CCN(S(=O)(=O)c2cccc(C(=O)NNC(=O)c3ccc(Br)cc3)c2)CC1 | 0.4% (inactive)
14 | C/C(=N\NC(=O)c1ccccc1)c1ccc(NC(=O)c2cccs2)cc1 | 0.85% (inactive)
15 | CN(C)/C=C/C(=O)c1ccc(Br)s1 | 0.3% (inactive)
16 | N=c1c2c(ncn1Cc1ccco1)Oc1cc(O)ccc1C2c1ccccc1 (configuration not stated) | 20% (active)
17 | Cn1cc(/C=C2\SC(=S)N(NC(=O)c3cccc(Cl)c3)C2=O)c2ccccc21 | 17% (active)
18 | C#CC[N+](C)(C)CCCCCCCCCC | 13.8% (active)
19 | CC1=CC(=C(C#N)c2nc3ccccc3s2)C=C(C)N1c1ccc(F)cc1 | 11.2% (inactive)
20 | Nc1c(C(=O)c2ccc(Cl)cc2)sc2nsc(SCCN3CCOCC3)c12 | 0.08% (inactive)
21 | CCCCC1=CC2=C(c3ccco3)C(=O)C(C)(OC(=O)c3ccc(OC)cc3)C(=O)C2=CN1CCc1ccccn1 (configuration not stated) | 5.57% (inactive)
22 | COc1c(Cl)ccc(Cl)c1C(=O)NCc1ccco1 | 0.03% (inactive)

Row | SMILES | fluorescence artifact activation
23 | CCN1CCN(Cc2c(O)ccc3c2O/C(=C\c2ccc(C)cc2)C3=O)CC1 | 0.17% (inactive)
24 | COc1cc(NC(=O)CSc2ccccc2)c(C(=O)O)cc1OC | 3.35% (inactive)
25 | CCc1ccc(-n2c(O)c(C=NCCN(CC)CC)c(=O)[nH]c2=O)cc1 | 2.92% (inactive)
26 | N#Cc1ccccc1OCC(=O)OCC(=O)c1ccc2c(c1)NC(=O)CO2 | 5.5% (inactive)
27 | O=c1oc2cc(O)ccc2cc1-c1nc2c(s1)CCc1ccccc1-2 | 0.02% (inactive)
28 | CCc1ccc(/C=C2/C(=O)N(C)C(=S)N2CC(=O)OC)s1 | 2.56% (inactive)
29 | CCc1ccc[n+](-c2[nH]c(=O)sc2/C=N/NC([S-])=Nc2ccccc2)c1 | 19.1% (active)
30 | COc1cccc(CNC(=O)CCS(=O)(=O)c2cc3c(cc2C)NC(=O)CO3)c1 | 0.09% (inactive)
31 | O=C(NC1CCCCC1)c1ccccc1NC(=S)NC(=O)C1CCC1 | 8.42% (inactive)
32 | C[C@H](O)C(=O)C1=Nc2c(nc(N)[nH]c2=O)NC1 | 0.04% (inactive)
33 | Cc1ccc(/C=C2/SC(=O)NC2=S)o1 | 6.76% (inactive)
34 | O=C1/C(=C\c2c(NCCOCCO)nc3ccccn3c2=O)SC(=S)N1Cc1ccco1 | 31.6% (active)
35 | COCCOC(=O)/C(=C/c1ccc(OC(=O)c2ccccc2)cc1)C(C)=O | 4.54% (inactive)
36 | Nc1cccc(N2C(=O)c3cccc4c(N)ccc(c34)C2=O)c1 | 0.16% (inactive)
37 | CCOC(=O)/C(=C/C=C1\Sc2cc(C)c(C)cc2N1CC)C(C)=O | 0.02% (inactive)
38 | COc1cccc(CNC(=O)CN(C)S(=O)(=O)c2cnc[nH]2)c1 | 41.4% (active)
39 | CCC(=O)Nc1nc2c(c(=O)[nH]1)CCCC2 | 0.02% (inactive)
40 | COc1ccc(OC)c(/C=N/N=C(\N)c2nonc2N)c1 | 9.14% (inactive)
41 | COC1=C/C(=C/c2c(N)n3c(nc2=O)sc2cc(S(C)(=O)=O)ccc23)C=CC1=O | 0.11% (inactive)
42 | CCOC(=O)c1c(NCC(C)C)c2ccccc2[nH]c1=O | 39.3% (active)
43 | O=C(Nc1ccccc1)c1ccc(NCCc2ccccc2)c([N+](=O)[O-])c1 | 0.33% (inactive)
44 | COc1ccc(/C=C2/SC(c3ccc(C)cc3)=NC2=O)cc1OC | 6.74% (inactive)

Row | SMILES | fluorescence artifact activation
45 | CCOC(=O)c1c(=O)n(O)c2ccc(OC)cc2[n+]1[O-] | 0.13% (inactive)
46 | COC(=O)C1=NN(C(=O)c2ccc(Br)cc2)C(O)(C(C)(C)C)C1 (configuration not stated) | 1.09% (inactive)
47 | COC(=O)N/N=C/c1cccnc1 | 0.05% (inactive)
48 | Cc1cn2c(N)c(C=C3C=C(Cl)C(=O)C(Cl)=C3)c(=O)nc2s1 | 4.46% (inactive)
49 | O=C(N/N=C/c1c(O)ccc2ccccc12)c1cccc(C(F)(F)F)c1 | 53.1% (active)
50 | CCOCCCNc1ccc(-c2ccccc2)nn1 | 1.31% (inactive)
51 | Cc1cc(=O)oc(C)c1C(=O)Nc1ccc2ncccc2c1 | 0.24% (inactive)
52 | CCCCCOc1ccc(CN2CCOCC2)cc1Cl | 25.8% (active)
53 | C#CCN1C(=O)S/C(=C/C=C/c2ccc(N(C)C)cc2)C1=O | 0.36% (inactive)
54 | CSc1ccc(C2C(C(=O)c3ccco3)=C(O)C(=O)N2c2nnc(SC)s2)cc1 (configuration not stated) | 7.57% (inactive)
55 | Cc1cc(S(=O)(=O)NC(C)C)ccc1OCC(=O)NCc1ccccc1 | 0.08% (inactive)
56 | O=C1c2cccc3cccc(c23)C(=O)N1CC1CCN(S(=O)(=O)c2ccc(F)cc2)CC1 | 34.6% (active)
57 | C/C(=N/NC(=O)Nc1ccccc1)c1ccc(C)cc1 | -0.02% (inactive)
58 | O=C(Nc1nc2c(s1)CN(Cc1ccccc1)CC2)c1cccc(S(=O)(=O)N2CCc3ccccc32)c1 | -0.03% (inactive)
59 | C=CCNc1oc(COc2ccc(C)cc2)nc1C#N | 3.74% (inactive)
60 | CCOC(=O)c1cnc2ccccc2c1Nc1ccc(C(=O)O)cc1 | 50% (active)
61 | O=C(CN1C(=O)NC2(CCCCC2)C1=O)Nc1ccccc1Cl | 0.05% (inactive)
62 | Cc1ncn(C23CC4CC(CC(C4)C2)C3)n1 | 0% (inactive)
63 | CN(C)CCOc1ccccc1C(C)(C)C | 0.06% (inactive)
64 | C#CCN1c2ccccc2Sc2cccnc21 | 0.15% (inactive)
65 | CCC(CC)c1nnc(NC(=O)/C=C/c2ccco2)s1 | 0.09% (inactive)
66 | O=C1c2ccccc2-c2onc3c(N4CCN(CCO)CC4)cc(N4CCN(C(=O)c5ccco5)CC4)c1c23 | 0.06% (inactive)

Row | SMILES | fluorescence artifact activation
67 | Cc1nc2c(C#N)cnn2c2c1CCN(Cc1ccccc1)N2C | 138% (active)
68 | O=S(=O)(Nc1nc2ccccc2nc1N1CCN(c2ccccn2)CC1)c1ccc(Cl)cc1 | -0.09% (inactive)
69 | CN1CCc2c(sc3c2C(=O)NC(c2ccco2)N3)C1 (configuration not stated) | 0.18% (inactive)
70 | CCN(CC)c1ccc2cc(S(=O)(=O)c3ccc(C)cc3)c(=O)oc2c1 | 9.02% (inactive)
71 | O=C(O)C(c1ccccc1)N1C(=O)/C(=C\c2ccc(-c3ccc(Br)cc3)o2)SC1=S (configuration not stated) | 68.3% (active)
72 | O=C(N1CCOCC1)N1CCN(c2ccc(F)cc2)CC1 | 0.02% (inactive)
73 | O=C(O)c1cccc2c1-c1c(cccc1[N+](=O)[O-])C2 | 706% (active)
74 | O=C(CCc1ccc(S(=O)(=O)N2CCOCC2)cc1)OCC(=O)c1ccccc1 | 6.03% (inactive)
75 | Cc1ccccc1NC(=O)c1nnn(-c2ccc3c(c2)OCCO3)c1N | 0.09% (inactive)
76 | COc1ccc(N2C(=O)C3C(C2=O)C(C(=O)c2ccc(Cl)cc2)N2CCCC32)cc1 (configuration not stated) | 2.56% (inactive)
77 | Nc1c(C(=O)Nc2ccccc2F)sc2nc(Cc3ccccc3)cc(C(F)(F)F)c12 | 0.07% (inactive)
78 | O=C1CCC/C(=N/NC(=O)c2sc3ccccc3c2Cl)C1 | 0.36% (inactive)
79 | O=[N+]([O-])c1cc(-c2nc(-c3ccncc3)no2)ccc1Cl | -0.06% (inactive)
80 | COCCn1c(C)cc(C(=O)COC(=O)c2ccc(Cl)c(S(N)(=O)=O)c2)c1C | 3.98% (inactive)
81 | CN(CC(=O)N1CCN(c2ncccn2)CC1)S(=O)(=O)c1ccc(Cl)cc1 | 0% (inactive)
82 | CCOC(=O)c1cc2n(c1N)-c1ccccc1C2=O | 19.5% (active)
83 | CN(C)c1ccc(/C=C/c2nc3ccccc3c(=O)[nH]2)cc1 | 0.27% (inactive)
84 | CSc1nc2c(c(=O)[nH]c(=O)n2C)n1CCCc1ccccc1 | 0.1% (inactive)
85 | Cc1nc(-c2ccc(C#N)cc2)cs1 | -0.01% (inactive)
86 | CCCOc1ccc(Cn2c(=O)oc3ccc(C)cc32)cc1OC | 6.44% (inactive)
87 | CCC(C)(C)NC(=O)C(c1ccc(F)cc1)N(Cc1ccco1)C(=O)c1cnccn1 (configuration not stated) | 18.7% (active)

Source: PubChem BioAssay AID504382 (The Scripps Research Institute Molecular Screening Center, 2011)
